Shown are actives, neighbours in structure and some others; about 5.5% of the full set was active somewhere.
WT yeast gro inh = growth inhibition of WT strain, primary screen, mitochondrial fusion inhibitor project, WT and mutant strains, chemical genetic. AID 1362, 2008. mitochondrial fusion phenotypic screen. inhibition, % at 10 µM. 190,000 compounds, 2.1% hits; in the data active = inhibition above about 58%; tested in S. cerevisiae
Cl transport mod = KCC2 cotransporter modulators, thallium flux, primary screen, cell-based, HEK293 KCC2, FluoZin-2 fluorescence, MLSMR; 190,000 compounds, 2.2% hits; B-score of Tl+ flux slope (higher = more flux/activation; lower = inhibition) at 10 µM; KCC2 cells, thallium flux FluoZin-2 fluorescence; Solute carrier family 12 member 5 (Homo sapiens), Q9H2X9;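 active = thallium flux slope and its plate-corrected score both differing from the plate sample mean at a set confidence after two filtering rounds, in either direction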;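 also: slope of fluorescence scaled to starting intensity during 10 to 20 s after thallium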
Target sequence (Q9H2X9 whole entry, looked up): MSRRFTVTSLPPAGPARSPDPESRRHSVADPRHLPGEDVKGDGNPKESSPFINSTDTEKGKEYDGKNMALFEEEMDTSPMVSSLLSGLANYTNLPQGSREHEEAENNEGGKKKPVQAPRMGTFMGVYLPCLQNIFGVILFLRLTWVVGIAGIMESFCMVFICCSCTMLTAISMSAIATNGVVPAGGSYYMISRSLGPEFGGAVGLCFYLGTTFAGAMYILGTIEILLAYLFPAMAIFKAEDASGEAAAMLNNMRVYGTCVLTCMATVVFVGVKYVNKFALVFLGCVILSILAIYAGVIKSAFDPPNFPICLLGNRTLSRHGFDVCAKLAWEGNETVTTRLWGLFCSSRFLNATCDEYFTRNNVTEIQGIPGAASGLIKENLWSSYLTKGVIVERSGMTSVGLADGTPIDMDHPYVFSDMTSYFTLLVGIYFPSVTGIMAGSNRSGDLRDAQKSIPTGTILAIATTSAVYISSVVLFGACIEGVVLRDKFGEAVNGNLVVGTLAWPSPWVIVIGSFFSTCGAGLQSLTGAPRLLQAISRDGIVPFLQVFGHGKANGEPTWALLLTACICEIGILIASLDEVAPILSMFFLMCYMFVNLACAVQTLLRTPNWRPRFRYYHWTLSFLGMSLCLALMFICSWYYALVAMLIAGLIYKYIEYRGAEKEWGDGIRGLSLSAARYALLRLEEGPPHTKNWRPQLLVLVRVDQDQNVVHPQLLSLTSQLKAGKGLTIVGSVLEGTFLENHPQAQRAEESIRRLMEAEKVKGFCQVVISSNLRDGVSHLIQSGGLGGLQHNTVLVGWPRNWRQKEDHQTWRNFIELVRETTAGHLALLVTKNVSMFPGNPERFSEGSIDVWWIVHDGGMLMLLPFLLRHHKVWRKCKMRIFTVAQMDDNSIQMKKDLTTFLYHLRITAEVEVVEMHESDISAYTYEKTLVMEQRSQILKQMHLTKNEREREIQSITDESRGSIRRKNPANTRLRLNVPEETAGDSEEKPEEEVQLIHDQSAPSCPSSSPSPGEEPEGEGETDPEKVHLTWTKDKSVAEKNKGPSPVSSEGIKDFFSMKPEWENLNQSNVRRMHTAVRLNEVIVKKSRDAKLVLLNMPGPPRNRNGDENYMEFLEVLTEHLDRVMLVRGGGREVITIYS
RAM network inh = inhibitors of the yeast RAM network, primary screen, dse1pr::URA3 reporter, 5-FOA selection; S. cerevisiae dse1pr::URA3 reporter, 5-FOA growth OD615, 2 d; analog-sensitive cbk1-as2 kinase mutant strain; inhibition, % at 50 µM; 190,000 compounds, 1.8% hits;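 active = inhibition above a set limit, 3 SD over mean compound inhibition, cut at about 8.4% in these data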;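 also: 0% = DMSO-only wells with no growth and 100% = 10 µM 1-NA-PP1 full growth; inhibition rescues growth on 5-FOA so higher OD means more RAM inhibition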
Yeast life ext = compounds extending yeast replicative lifespan, primary screen, S. cerevisiae, OD615; S. cerevisiae growth with nicotinamide; deaD strain in restrictive glucose medium; inhibition of the nicotinamide effect, % at 10 µM; 130,000 compounds, 0.68% hits;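 active = inhibition above a set limit, placed 3 SD over the median of all compounds, cut at about 26% in these data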;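 also: 0% = nicotinamide-treated wells and 100% = cells grown without nicotinamide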
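Test system – modified budding yeast, DeaD strain · Compound – single dose 10 µM compound, 0.25% DMSO · Times – culture preincubation 4 h, compound exposure 48 h, both 30 °C · Detection – optical density (absorbance) at 615 nm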
Yeast growth inh = growth inhibitors of yeast BB579 in restrictive medium, primary screen, yeast lifespan-shortening project, S. cerevisiae; OD615, 48 h; inhibition, % at 10 µM; 140,000 compounds, 0.51% hits; AID 804, 2007;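 active = inhibition above a set limit, 3 SD over the mean compound inhibition, cut at about 44% in these data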
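Detection: OD615 turbidity measurement; Material: Saccharomyces cerevisiae DeaD strain BB579, replicative lifespan model yeast; Timing: 48 h exposure, 30 °C; Doses: single 10 µM dose; Medium: CSMM-D restrictive synthetic medium containing dextrose (glucose); Controls: amphotericin B at 10 µg/mL as positive control.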
RAM efflux-def = 5-FOA growth of efflux-deficient control yeast, dose response, counter-screen for RAM network inhibitor project, S. cerevisiae, OD615 | 1,200 tested, under 10 active | shares compounds with RAM network inh | max inhibition, % | S. cerevisiae efflux-deficient reporter strain, 5-FOA growth OD615, 2 days; call rule not given here;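 also: plate controls were vehicle for no effect and reference inhibitor for full effect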
The depositor's hits bear a star; x = no result given.

SMILES	WT yeast gro inh	Cl transport mod	RAM network inh	Yeast life ext	Yeast growth inh	RAM efflux-def
CC1(C)CC(C(CCN(Cc2ccccc2)C(=O)c2ccco2)c2ccc(F)cc2)CCO1 (stereo not drawn)	74.5*	-2.3	11.9*	11.5	-47.8	3.2
O=S(=O)(c1ccccc1F)N(Cc1ccco1)Cc1nnc(-c2ccccc2Br)o1	0.4	x	17.3*	-2.1	-31.8	1.4
CSc1nc(=O)n2cc(C)ccc2n1	-5.7	x	1.0	x	x	x
Cc1cccc(N2CCN(C(=O)c3cc(C)oc3C)CC2C)c1 (stereo not drawn)	12.5	0.282	0.8	-1.5	4.9	x
O=C(COC(=O)CNS(=O)(=O)c1cccc(Br)c1)Nc1ccccc1Sc1ccccc1	1.5	1.04	15.0*	10.9	-48.4	1.7
CSc1ccc(S(=O)(=O)Nc2ccc(OCC(=O)N3CCOCC3)cc2)cc1	-11.1	-2.61	1.2	x	x	x
Cc1ccc2cccnc2c1N	-6.5	-0.0123	2.4	x	x	x
C#CC[N+]1(CC#Cc2ccc(C)cc2)CCCCC1	2.6	-0.0227	-0.5	2.0	-17.7	x
CCCC1S/C(=N/N=C/c2ccc(OC)cc2)N(Cc2ccccc2)C1=O (stereo not drawn)	7.5	0.729	14.9*	1.9	-17.8	3.3
COc1ccc(N(CC(=O)NCCSCc2ccco2)S(=O)(=O)c2ccc(C)cc2)cc1	-5.5	-2.8	14.8*	x	x	2.0
CC1(CCc2ccccc2)NC(=O)N(CC(=O)N2CC(=O)Nc3ccccc32)C1=O (stereo not drawn)	x	-0.0189	x	x	x	x
O=C(COC(=O)c1ccccc1Cc1ccccc1)Nc1ccc(SC(F)F)cc1	70.5*	0.743	14.3*	2.2	-31.0	4.3
CCCCCCCCNC(=O)/C(C#N)=C/c1ccc(SC)cc1	-12.2	0.0294	12.5*	6.5	-57.2	3.3
CC(C)c1ccccc1NC(=S)NCc1ccncc1	-18.2	0.018	-0.6	x	x	x
O=C(C1CCCN(S(=O)(=O)c2cccc3cccnc23)C1)N1CCN(c2ccc(F)cc2)CC1 (stereo not drawn)	-0.3	x	1.3	-5.5	-7.0	x
CCN(C(=O)COc1cccc2cccnc12)C1CCS(=O)(=O)C1 (stereo not drawn)	-8.9	-0.0459	1.8	x	x	x
Cc1ccc(C(=O)c2ccccc2C(=O)OCC(=O)Nc2ccc(SC(F)F)cc2)cc1	36.6	-0.466	13.2*	5.3	-33.9	1.6
CC(C)OC(=O)c1ccc(COC(=O)c2cccc(-c3nnc(-c4ccccc4)o3)c2)cc1	0.5	-0.884	12.7*	6.5	-23.4	2.2
CCOC(=O)CCCn1ncn2c(cc3occc32)c1=O	6.0	0.309	0.1	-17.3	5.2	x
CCOc1ccc(/C=C/C(=O)c2ccccc2)cc1	x	0.0724	x	x	x	x
COc1cccc(-c2ccc(C#N)c(OC(=O)c3c(Cl)cccc3Cl)n2)c1	62.3*	0.817	12.2*	9.0	-49.0	1.5
COc1ccc(CNc2oc(COc3ccc(Cl)cc3)nc2C#N)cc1	70.8*	-1.87	12.8*	-8.8	-46.0	2.8
Cc1ccc(-c2cccc(C(=O)NCCc3ccccc3)n2)c2ccccc12	28.8	-1.16	13.8*	-0.4	-38.8	5.7
O=C1CCC(/C=C/c2ccccc2)=NN1Cc1ccccc1Cl	60.2*	x	23.1*	-5.6	-81.0	1.5
COc1ccccc1N(C)S(=O)(=O)c1ccc(C(=O)OCC(=O)NCCC2=CCCCC2)cc1	8.1	-0.88	14.6*	9.9	-35.8	1.9
SMILES	WT yeast gro inh	Cl transport mod	RAM network inh	Yeast life ext	Yeast growth inh	RAM efflux-def
CCOc1ccc(N(C)S(=O)(=O)c2ccc3[nH]cc(C(=O)NCCOC)c(=O)c3c2)cc1	6.1	-0.737	13.8*	x	x	10.8
CCn1c(=O)c(C(=O)NNS(=O)(=O)c2ccc(Br)cc2)c(O)c2ccccc21	20.0	x	3.1	x	x	x
S=C1NC[C@H](CC2CCCCC2)N1CCCCC1CCCCC1	x	2.5	x	x	x	x
Cc1cc(C(=O)NNC(=O)c2ccc(C(F)(F)F)cc2)no1	x	4.86	x	x	x	x
COc1ccc(Cl)cc1N(C(C)C(=O)NC1CCCC1)S(C)(=O)=O (stereo not drawn)	1.4	0.503	1.9	x	x	x
C/C(CC1CC2=C(CC1(C)C)C(C)(C)CCC2)=N\NC(N)=S (stereo not drawn)	76.0*	0.446	13.2*	-1.9	13.0	1.1
O=C(N/N=C/c1ccc(O)cc1O)/C(=C/c1ccccc1)CCO	3.3	-0.257	3.3	-3.5	10.2	x
COc1cc(/C=C/C(=O)c2ccc(C)cc2)ccc1OCC#N	-1.7	-0.932	13.3*	8.6	-0.8	4.2
COc1ccc(/C=C(\C#N)C(=O)NCCc2ccccc2)cc1OCc1ccccc1	35.1	-0.532	18.1*	1.6	-9.0	1.9
O=C(CSC1=NCCS1)c1ccc(Cl)cc1	68.8	1.15	-1.2	x	x	x
Cc1ccc(-n2c(CNc3cccc(Cl)c3)n[nH]c2=S)cc1	19.3	2.26	3.1	x	x	x
C/C(=N\NC(=O)COc1ccc(C#N)cc1)c1ccccc1OC(F)F	8.3	1.22	-0.4	-0.9	-8.9	x
COc1cccc(C(=O)Oc2ccccc2/C=C\C(=O)c2cc3ccccc3o2)c1	16.7	0.539	16.4*	3.5	-34.1	7.8
CC(C)CC(=O)NC(=S)Nc1nc(-c2ccccc2)cs1	2.7	1.07	12.7*	6.3	-5.7	1.8
CCCNC(=O)c1ccccc1NC(=O)c1ccc(CSc2ccccc2)cc1	26.6	0.931	12.7*	-7.4	-20.8	4.9
Cn1c(=O)c2cc(S(=O)(=O)NCCC(=O)N3CC=C(c4ccccc4)CC3)ccc2n(C)c1=O	14.5	-0.404	0.4	-15.2	21.4	x
S=c1[nH]nc(COc2ccccc2)n1Cc1ccccc1	49.3	3.33	2.0	-2.1	-28.9	x
COc1ccc(/C=C/C(=O)OCc2csc(-c3ccccc3)n2)cc1OC	26.4	-0.368	15.8*	-0.2	-49.5	1.6
Cc1cc(NC(=O)CCSc2ccccc2)ccc1Br	34.4	0.0223	13.9*	-7.6	-6.9	1.9
OCCN(Cc1ccccc1)C(=S)Nc1ccc(Cl)cc1Cl	1.0	1.86	1.0	x	x	x
CC(=O)c1ccc(NC(=S)Nc2cccc(S(=O)(=O)Nc3c(C)n(C)n(-c4ccccc4)c3=O)c2)cc1	-2.7	-0.833	-0.2	x	x	x
COC(=O)c1ccc(-c2ncc(-c3cccc4ccccc34)o2)cc1	7.0	-0.308	13.1*	x	-12.7	1.8
CCc1cc(C(=O)Cc2ccc(F)cc2)c(O)cc1O	31.8	-1.39	-2.1	-3.6	-42.9	x

Source: PubChem (several laboratories)
